The results in this text go back to ChEMBL document CHEMBL1131467, “Identification and initial structure-activity relationships of a novel class of nonpeptide inhibitors of blood coagulation factor Xa” (J Med Chem, 1998).

Experiment [1] deals with Cationic trypsin (Bos taurus). In words: Inhibitory activity against bovine trypsin.
A further experiment concerns the target Prothrombin (Homo sapiens, UniProt P00734). Briefly: Inhibitory activity against human Thrombin. A digest of the protocol: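 Human thrombin at 1 nM final, in Tris 0.05 M, NaCl 0.15 M, 0.1% PEG-8000, pH 7.5, room temperature. Enzyme and compound preincubated 30 min; reaction started with Pefachrome TH (50 μM final). Absorbance at 405 nm followed for 5 min. IC50 is the level that halves control initial velocity; apparent Ki by Cheng-Prusoff, assuming competitive inhibition.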

The next experiment addresses Coagulation factor X (Homo sapiens, UniProt P00742). In words: Inhibitory activity against human Coagulation factor X. A digest of the protocol: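 Human factor Xa at 1 nM final, in 0.05 M Tris, 0.15 M NaCl, 0.1% PEG-8000, pH 7.5, room temperature. Compound preincubated with enzyme 30 min, then Spectrozyme FXa added (200 μM final). Run in triplicate. IC50 taken from initial velocities; Ki by Cheng-Prusoff, assuming competitive inhibition.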

Sequence of Coagulation factor X (P00742 41-179 limits assumed): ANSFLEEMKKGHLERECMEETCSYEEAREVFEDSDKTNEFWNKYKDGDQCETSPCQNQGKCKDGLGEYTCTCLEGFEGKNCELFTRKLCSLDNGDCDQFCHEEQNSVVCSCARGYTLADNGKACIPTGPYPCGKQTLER
Sequence of Coagulation factor X (P00742 235-488 limits assumed): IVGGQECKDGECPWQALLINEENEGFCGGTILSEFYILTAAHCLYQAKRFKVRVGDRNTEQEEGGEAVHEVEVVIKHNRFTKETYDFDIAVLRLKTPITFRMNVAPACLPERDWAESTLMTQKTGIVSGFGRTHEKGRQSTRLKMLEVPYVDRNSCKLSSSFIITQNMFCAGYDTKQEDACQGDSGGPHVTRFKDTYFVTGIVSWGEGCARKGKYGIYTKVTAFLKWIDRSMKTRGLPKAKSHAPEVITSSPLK

Turning to `COC(=O)C(Cc1cccc(C(=N)N)c1)C(/C=C/c1ccccc1)NC(=O)c1ccc(-c2ccc(OC)cc2OC)cc1` (stereo unspecified), the IC50 in experiment [1] came out at 2900 nM; against Prothrombin, 3500 nM; on Coagulation factor X, 90 nM.
Take `COC(=O)C(Cc1cccc(C(=N)N)c1)C(/C=C/c1ccccc1)NC(=O)c1ccccc1C` (stereo unspecified): half-maximal inhibition against Coagulation factor X (IC50) was put at 1200 nM.
In turn, `COC(=O)C(Cc1cccc(C(=N)N)c1)C(/C=C/c1ccccc1)NC(=O)c1ccc2ccccc2c1` (stereo unspecified) registered an IC50 against Coagulation factor X of 160 nM.
Consider `CC(=O)OCC(Cc1cccc(C(=N)N)c1)C(/C=C/c1ccccc1)NC(=O)c1ccc(-c2ccccc2)cc1` (stereo unspecified), for which the IC50 against Prothrombin amounted to 3800 nM; against Coagulation factor X, 360 nM.
On to `COC(=O)C(Cc1cccc(C(=N)N)c1)C(/C=C/c1ccccc1)NC(=O)c1ccc(-c2ccccc2OC)cc1` (stereo unspecified), for which the figures for the IC50 (in experiment [1]; at Prothrombin; at Coagulation factor X) were 1800 nM, 3300 nM and 50 nM, respectively.
`COC(=O)C(Cc1cccc(C(=N)N)c1)C(/C=C/c1ccccc1)NC(=O)c1ccc(-c2ccccc2C)cc1` (stereo unspecified): the IC50 in experiment [1] was 3100 nM; at Prothrombin, 9000 nM; on Coagulation factor X, 90 nM.
Turning to `COC(=O)C(Cc1cccc(C(=N)N)c1)C(/C=C/c1ccccc1)NC(=O)C1CCC(C2CCCCC2)CC1` (stereo unspecified), at Coagulation factor X, the IC50 was 1120 nM.
At Coagulation factor X, `COC(=O)C(Cc1cccc(C(=N)N)c1)C(/C=C/c1ccccc1)NS(=O)(=O)c1ccc(-c2ccccc2)cc1` (stereo unspecified) yielded an IC50 of 1970 nM.
On to `COC(=O)C(Cc1cccc(C(=N)N)c1)C(/C=C/c1ccccc1)NC(=O)c1ccc(-c2ccccc2)cc1` (stereo unspecified), for which the IC50 at Prothrombin was 18000 nM; at Coagulation factor X, 110 nM.
The compound `COC(=O)[C@H](Cc1cccc(C(=N)N)c1)[C@@H](/C=C/c1ccccc1)NC(=O)c1ccccc1` registered an IC50 on Coagulation factor X of 700 nM.
Still for that read-out and setting: with `COC(=O)C(Cc1cccc(C(=N)N)c1)C(/C=C/c1ccccc1)NC(=O)c1ccc(C2CCCCC2)cc1` (stereo unspecified) the figure was 580 nM.
As to `CCc1ccccc1-c1ccc(C(=O)NC(/C=C/c2ccccc2)C(Cc2cccc(C(=N)N)c2)C(=O)OC)cc1` (stereo unspecified), the results for the IC50 on Prothrombin and against Coagulation factor X were 5300 nM and 380 nM, respectively.
Take `COC(=O)C(Cc1cccc(C(=N)N)c1)C(/C=C/c1ccccc1)NC(=O)c1ccc(Cc2ccccc2)cc1` (stereo unspecified): the midpoint of inhibition against Coagulation factor X, the IC50, lay at 460 nM. In other words, the sub-micromolar range.
With `COC(=O)C(Cc1cccc(C(=N)N)c1)C(/C=C/c1ccccc1)NC(=O)c1ccc(-c2cccc(OC)c2)cc1` (stereo unspecified), the values for the concentration for half-maximal inhibition (IC50) (in experiment [1]; against Prothrombin; against Coagulation factor X) were 2200 nM, 2400 nM and 110 nM, respectively.
As for `CCOc1cccc(-c2ccc(C(=O)NC(/C=C/c3ccccc3)C(Cc3cccc(C(=N)N)c3)C(=O)OC)cc2)c1` (stereo unspecified), the IC50 in experiment [1] amounted to 3600 nM; on Prothrombin, 4300 nM; on Coagulation factor X, 180 nM.
For the compound `N=C(N)c1cccc(CC(C(=O)O)C(/C=C/c2ccccc2)NC(=O)c2ccc(-c3ccccc3)cc2)c1` (stereo unspecified), the IC50 turned out to be 7700 nM on Prothrombin and 2700 nM against Coagulation factor X.
`COC(=O)C(Cc1cccc(C(=N)N)c1)C(/C=C/c1ccccc1)NC(=O)c1ccc(Oc2ccccc2)cc1` (stereo unspecified) showed an IC50 against Coagulation factor X of 1220 nM. In other words, the single-digit micromolar range.
Regarding `CCOc1ccc(-c2ccc(C(=O)NC(/C=C/c3ccccc3)C(Cc3cccc(C(=N)N)c3)C(=O)OC)cc2)cc1` (stereo unspecified), the IC50 in experiment [1] worked out at 2800 nM; against Prothrombin, 2000 nM; at Coagulation factor X it was 360 nM.
On Coagulation factor X, `COC(=O)[C@@H](Cc1cccc(C(=N)N)c1)[C@@H](/C=C/c1ccccc1)NC(=O)c1ccccc1` had an IC50 of 2000 nM.
As for `CN(C)C(=O)C(Cc1cccc(C(=N)N)c1)C(/C=C/c1ccccc1)NC(=O)c1ccc(-c2ccccc2)cc1` (stereo unspecified), on Coagulation factor X, half-maximal inhibition (IC50) was put at 4400 nM.
Consider `COC(=O)C(Cc1cccc(C(=N)N)c1)C(/C=C/c1ccccc1)NC(=O)c1ccc(C)cc1` (stereo unspecified), for which it took 600 nM to reach half-maximal inhibition on Coagulation factor X (IC50). This IC50 is about 7.3-fold lower than that of the compound before.
Turning to `CCc1ccc(-c2ccc(C(=O)NC(/C=C/c3ccccc3)C(Cc3cccc(C(=N)N)c3)C(=O)OC)cc2)cc1` (stereo unspecified), the midpoint of inhibition at Coagulation factor X, the IC50, lay at 890 nM.
Regarding `CCOc1ccccc1-c1ccc(C(=O)NC(/C=C/c2ccccc2)C(Cc2cccc(C(=N)N)c2)C(=O)OC)cc1` (stereo unspecified), the concentration for half-maximal inhibition (IC50) in experiment [1] stood at 1800 nM; against Prothrombin, 3800 nM; on Coagulation factor X, 60 nM.
On to `COC(=O)C(Cc1cccc(C(=N)N)c1)C(/C=C/c1ccccc1)NC(=O)c1ccc(-c2ccc(OC)c(OC)c2)cc1` (stereo unspecified), for which the IC50 stood at 4700 nM at Prothrombin and 30 nM against Coagulation factor X.
On the same counts, the results for `COC(=O)C(Cc1cccc(C(=N)N)c1)C(/C=C/c1ccccc1)NC(=O)c1ccc(-c2cccc(C)c2)cc1` (stereo unspecified) are 7200 nM and 120 nM.
As for `CCc1cccc(-c2ccc(C(=O)NC(/C=C/c3ccccc3)C(Cc3cccc(C(=N)N)c3)C(=O)OC)cc2)c1` (stereo unspecified), the IC50 in experiment [1] was found to be 2600 nM; on Prothrombin it was 1700 nM; at Coagulation factor X, 390 nM.
In the case of `COC(=O)C(Cc1cccc(C(=N)N)c1)C(/C=C/c1ccccc1)NC(=O)c1ccc(-c2ccc(OC)cc2)cc1` (stereo unspecified), the IC50 in experiment [1] was 2900 nM; at Prothrombin, 2700 nM; against Coagulation factor X, 80 nM.
Regarding `N=C(N)c1cccc(CCC(/C=C/c2ccccc2)NC(=O)c2ccc(-c3ccccc3)cc2)c1` (stereo unspecified), the IC50 is 31000 nM on Prothrombin and 950 nM against Coagulation factor X.
`COC(=O)C(Cc1cccc(C(=N)N)c1)C(/C=C/c1ccccc1)NC(=O)c1cccc(C)c1` (stereo unspecified) displayed an IC50 at Coagulation factor X of 1100 nM.
Still for that read-out and setting: the result for `COC(=O)C(Cc1cccc(C(=N)N)c1)C(/C=C/c1ccccc1)NC(=O)c1ccccc1` (stereo unspecified) reads 700 nM; that for `COC(=O)C(Cc1cccc(C(=N)N)c1)C(/C=C/c1ccccc1)NC(=O)c1cccc2ccccc12` (stereo unspecified), 790 nM.
Turning to `COC(=O)C(Cc1cccc(C(=N)N)c1)C(/C=C/c1ccccc1)NC(=O)c1ccc(-c2ccc(C)cc2)cc1` (stereo unspecified), the results for the IC50 (in experiment [1]; against Prothrombin; at Coagulation factor X) were 2800 nM, 4800 nM and 240 nM, respectively.
In the case of `COCC(Cc1cccc(C(=N)N)c1)C(/C=C/c1ccccc1)NC(=O)c1ccc(-c2ccccc2)cc1` (stereo unspecified), the IC50 in experiment [1] worked out at 10000 nM; on Prothrombin it was 8700 nM; at Coagulation factor X, 540 nM.
In turn, `N=C(N)c1cccc(CC(CO)C(/C=C/c2ccccc2)NC(=O)c2ccc(-c3ccccc3)cc2)c1` (stereo unspecified) registered an IC50 against Coagulation factor X of 650 nM.
The compound `COC(=O)[C@H](Cc1cccc(C(=N)N)c1)[C@@H](CCc1ccccc1)NC(=O)c1ccc(-c2ccccc2)cc1` registered an IC50 against Coagulation factor X of 60 nM.
In turn, `COC(=O)C(Cc1cccc(C(=N)N)c1)C(CCc1ccccc1)NC(=O)c1ccc(-c2ccccc2)cc1` (stereo in doubt; 8a) had an IC50 at Coagulation factor X of 60 nM.
The compound `COC(=O)C(Cc1cccc(C(=N)N)c1)C(CCc1ccccc1)NC(=O)c1ccc(-c2ccccc2)cc1` (stereo in doubt; 8b) yielded an IC50 against Coagulation factor X of 310 nM. Compared with the last compound, the IC50 is about 5.2-fold higher.
